Source: ChEMBL document CHEMBL1212805, “Evaluation of WLBU2 peptide and 3-O-octyl-sn-glycerol lipid as active ingredients for a topical microbicide formulation targeting Chlamydia trachomatis” (Antimicrob Agents Chemother, 2010)
Activity calls are given as the source filed them.

How the values were obtained:
[1] = Cytotoxicity against mouse McCoy cells after 48 hrs at =<60 uM by MTT assay; type: cell-based
Method in brief: (§1)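 Cytotoxicity was tested by running the MCC procedure without inoculum: compound diluted in half with SPG, then diluted 1:40 onto McCoy monolayers and incubated 48 h at 37°C. Read-out by Alamar Blue, MTT and LDH kits. SPG served as negative control and Triton X-100 as positive control. Nontoxic was defined as <10% toxicity in all methods.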

[2] = Cytotoxicity against mouse McCoy cells after 48 hrs at =<60 uM by almar blue assay; type: cell-based; method in brief: as §1
Chlamydia trachomatis [3] = test: Antibacterial activity against Chlamydia trachomatis serovar L2 at 50 uM after 5 mins relative to control; type: functional; settings: serovar L2, 5 min
Method in brief: (§2)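 Serovar L2 EBs (5 × 10⁶ IFU/ml in SPG, pH 7.5) mixed 1:1 with ten 2-fold SPG dilutions (final 50 μM top peptide, 25 mM lipid), exposed 5 or 120 min, diluted 1:40, plated on McCoy cells; fixed with methanol after 36–48 h, anti-LPS/FITC stained. Triplicate wells, three fields each, three independent days; percent inhibition versus no-drug control ± SD.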

Chlamydia trachomatis [4] = test: Antibacterial activity against Chlamydia trachomatis serovar L2 at 50 uM after 120 mins relative to control; type: functional; settings: serovar L2, 2 h; method in brief: as §2
Chlamydia trachomatis [5] = test: Antibacterial activity against Chlamydia trachomatis serovar D at 60.0 - 3.75 uM after 5 mins by MCC assay in presence of simulated vaginal fluid relative to control; type: functional, organism-based
Method in brief: (§3)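 C. trachomatis serovar EBs (5 × 10⁶ IFU/ml) diluted in 100% VFS (zinc-free for SFS), 100% SFS or 10% HSA, mixed 1:1 with five 4-fold SPG dilutions (final 60 μM/30 mM top; 50% VFS, 50% SFS, 5% HSA). After 5 or 120 min, diluted 1:40, inoculated onto McCoy monolayers. Inclusions stained with anti-LPS/FITC after 36–48 h. Inhibition versus no-drug control in the same fluid; MCC is complete inhibition.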

Chlamydia trachomatis [6] = test: Antibacterial activity against Chlamydia trachomatis serovar D at 60.0 - 3.75 uM after 120 mins by MCC assay in presence of simulated vaginal fluid relative to control; type: functional, organism-based; method in brief: as §3
Chlamydia trachomatis [7] = test: Antibacterial activity against Chlamydia trachomatis serovar D at 60.0 - 3.75 uM after 5 mins by MCC assay in presence of simulated seminal fluid relative to control; type: functional, organism-based; method in brief: as §3
Chlamydia trachomatis [8] = test: Antibacterial activity against Chlamydia trachomatis serovar D at 60.0 - 3.75 uM after 120 mins by MCC assay in presence of simulated seminal fluid relative to control; type: functional, organism-based; method in brief: as §3
Chlamydia trachomatis [9] = test: Antibacterial activity against Chlamydia trachomatis serovar D at 60.0 - 3.75 uM after 5 mins by MCC assay in presence of human serum albumin relative to control; type: functional, organism-based; method in brief: as §3
Chlamydia trachomatis [10] = test: Antibacterial activity against Chlamydia trachomatis serovar D at 60.0 - 3.75 uM after 120 mins by MCC assay in presence of human serum albumin relative to control; type: functional, organism-based; method in brief: as §3
Chlamydia trachomatis [11] = test: Antibacterial activity against Chlamydia trachomatis serovar E at 60.0 - 3.75 uM after 5 mins by MCC assay in presence of simulated vaginal fluid relative to control; type: functional, organism-based; method in brief: as §3
Chlamydia trachomatis [12] = test: Antibacterial activity against Chlamydia trachomatis serovar E at 60.0 - 3.75 uM after 120 mins by MCC assay in presence of simulated vaginal fluid relative to control; type: functional, organism-based; method in brief: as §3
Chlamydia trachomatis [13] = test: Antibacterial activity against Chlamydia trachomatis serovar E at 60.0 - 3.75 uM after 5 mins by MCC assay in presence of simulated seminal fluid relative to control; type: functional, organism-based; method in brief: as §3
Chlamydia trachomatis [14] = test: Antibacterial activity against Chlamydia trachomatis serovar E at 60.0 - 3.75 uM after 120 mins by MCC assay in presence of simulated seminal fluid relative to control; type: functional, organism-based; method in brief: as §3
Chlamydia trachomatis [15] = test: Antibacterial activity against Chlamydia trachomatis serovar E at 60.0 -3.75 uM after 5 mins by MCC assay in presence of human serum albumin relative to control; type: functional, organism-based; method in brief: as §3
Chlamydia trachomatis [16] = test: Antibacterial activity against Chlamydia trachomatis serovar E at 60.0 -3.75 uM after 120 mins by MCC assay in presence of human serum albumin relative to control; type: functional, organism-based; method in brief: as §3
Chlamydia trachomatis [17] = test: Antibacterial activity against Chlamydia trachomatis serovar L2 at 60.0 - 3.75 uM after 5 mins by MCC assay in presence of simulated vaginal fluid relative to control; type: functional, organism-based
Method in brief: (§4)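 McCoy monolayers seeded 5 × 10⁴ cells/well the day before. Five 4-fold dilutions in SPG (from 120 μM, 60 μM final) mixed 1:1 with EBs (5 × 10⁶ IFU/ml) in VFS, SFS or HSA, giving final 50% VFS, 50% SFS or 5% HSA. After exposure, mix diluted 1:40 in SPG, then inoculated. Inhibition is relative to a no-drug control in the same fluid and exposure time.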

Chlamydia trachomatis [18] = test: Antibacterial activity against Chlamydia trachomatis serovar L2 at 60.0 - 3.75 uM after 120 mins by MCC assay in presence of simulated vaginal fluid relative to control; type: functional, organism-based; method in brief: as §3
Chlamydia trachomatis [19] = test: Antibacterial activity against Chlamydia trachomatis serovar L2 at 60.0 -3.75 uM after 5 mins by MCC assay in presence of simulated seminal fluid relative to control; type: functional, organism-based; method in brief: as §4
Chlamydia trachomatis [20] = test: Antibacterial activity against Chlamydia trachomatis serovar L2 at 60.0 -3.75 uM after 120 mins by MCC assay in presence of simulated seminal fluid relative to control; type: functional, organism-based; method in brief: as §4
Chlamydia trachomatis [21] = test: Antibacterial activity against Chlamydia trachomatis serovar L2 at 60.0 - 3.75 uM after 5 mins by MCC assay in presence of human serum albumin relative to control; type: functional, organism-based; method in brief: as §4
Chlamydia trachomatis [22] = test: Antibacterial activity against Chlamydia trachomatis serovar L2 at 60.0 - 3.75 uM after 120 mins by MCC assay in presence of human serum albumin relative to control; type: functional, organism-based; method in brief: as §3
Chlamydia trachomatis [23] = test: Antibacterial activity against Chlamydia trachomatis serovar D at 3.75 uM at pH 4 after 120 mins by MCC assay in presence of sucrose- phosphate-glutamate buffer; type: functional, organism-based
Method in brief: (§5)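 Compounds and EBs were each diluted in SPG at pH 4, 5.5, 7 or 8 and mixed 1:1, so exposure pH was constant. Five 4-fold dilutions were used (top 60 μM peptide, 30 mM lipid). After 5 or 120 min, the mix was diluted 1:40 in pH 7.5 SPG and plated on McCoy cells. Inclusion counts were compared with a no-drug control at the same pH and time.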

Chlamydia trachomatis [24] = test: Antibacterial activity against Chlamydia trachomatis serovar D at 3.75 uM at pH 7 after 120 mins by MCC assay in presence of sucrose-phosphate-glutamate buffer relative to contro; type: functional, organism-based; method in brief: as §5
Chlamydia trachomatis [25] = test: Antibacterial activity against Chlamydia trachomatis serovar L2 at 3.75 uM at pH 4 after 120 mins by MCC assay in presence of sucrose-phosphate-glutamate buffer relative to control; type: functional, organism-based; method in brief: as §5
Chlamydia trachomatis [26] = test: Antibacterial activity against Chlamydia trachomatis serovar L2 at => 3.13 uM after 120 mins relative to control; type: functional
Chlamydia trachomatis [27] = test: Antibacterial activity against Chlamydia trachomatis serovar L2 at => 3.13 uM after 5 mins relative to control; type: functional
Chlamydia trachomatis [28] = test: Antibacterial activity against Chlamydia trachomatis serovar D at 15 uM at pH 4 after 120 mins by MCC assay in presence of sucrose- phosphate-glutamate buffer; type: functional, organism-based; method in brief: as §5
Chlamydia trachomatis [29] = test: Antibacterial activity against Chlamydia trachomatis serovar D at 15 uM at pH 7 after 120 mins by MCC assay in presence of sucrose- phosphate-glutamate buffer; type: functional, organism-based; method in brief: as §5
Chlamydia trachomatis [30] = test: Antibacterial activity against Chlamydia trachomatis serovar D at 15 uM at pH 7 after 120 mins by MCC assay in presence of sucrose-phosphate-glutamate buffer relative to contro; type: functional, organism-based; method in brief: as §5
Chlamydia trachomatis [31] = test: Antibacterial activity against Chlamydia trachomatis serovar L2 at 15 uM at pH 7 after 120 mins by MCC assay in presence of sucrose-phosphate-glutamate buffer relative to control; type: functional, organism-based; method in brief: as §5
Chlamydia trachomatis [32] = test: Antibacterial activity against Chlamydia trachomatis serovar L2 at 3.75 uM at pH 7 after 120 mins by MCC assay in presence of sucrose-phosphate-glutamate buffer relative to control; type: functional, organism-based; method in brief: as §5

With H-RRWVRRVRRWVRRVVRVVRRWVRR-OH the Activity [1] was “Non-toxic”, the Activity [2] was “Non-toxic” and the inhibition at 50 µM (Chlamydia trachomatis [3]) was 89.3%. For the same substance, the inhibition at 50 µM (Chlamydia trachomatis [4]) was 99.9%, the Activity (Chlamydia trachomatis [5]) was “inactive” and the Activity (Chlamydia trachomatis [6]) was “inactive”. For the same substance, the Activity (Chlamydia trachomatis [7]) was “inactive”, the Activity (Chlamydia trachomatis [8]) was “inactive” and the Activity (Chlamydia trachomatis [9]) was “inactive”. For the same substance, the Activity (Chlamydia trachomatis [10]) was “inactive”, the Activity (Chlamydia trachomatis [11]) was “inactive” and the Activity (Chlamydia trachomatis [12]) was “inactive”. The Activity (Chlamydia trachomatis [13]) was “inactive”, the Activity (Chlamydia trachomatis [14]) was “inactive” and the Activity (Chlamydia trachomatis [15]) was “inactive”. For the same substance, the Activity (Chlamydia trachomatis [16]) was “inactive”, the Activity (Chlamydia trachomatis [17]) was “inactive” and the Activity (Chlamydia trachomatis [18]) was “inactive”. For the same substance, the Activity (Chlamydia trachomatis [19]) was “inactive”, the Activity (Chlamydia trachomatis [20]) was “inactive” and the Activity (Chlamydia trachomatis [21]) was “inactive”. The Activity (Chlamydia trachomatis [22]) was “inactive”, the Activity (Chlamydia trachomatis [23]) was “inactive” and the Activity (Chlamydia trachomatis [24]) was “inactive”. For the same substance, the Activity (Chlamydia trachomatis [25]) was “inactive”, the Activity (Chlamydia trachomatis [26]) was greater than 97% and the Activity (Chlamydia trachomatis [27]) was greater than 56%. The Activity (Chlamydia trachomatis [28]) was “inactive”, the Activity (Chlamydia trachomatis [29]) was “inactive” and the Activity (Chlamydia trachomatis [30]) was “inactive”. The Activity (Chlamydia trachomatis [31]) was “inactive” and the Activity (Chlamydia trachomatis [32]) was “inactive”.
